OX1R antag-1: blocks the human orexin 1 receptor. O43613. OX1R-expressing cells, FRET antagonist read-out. inhibition, % at 6.6 µM. 1.8% of 330,000 active; in the data active = inhibition mostly above about 38%, no sharp cut-off; inactive = mostly below about 40%;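 note: 0% = agonist challenge alone and 100% = reference antagonist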
Target sequence (O43613 whole entry, looked up): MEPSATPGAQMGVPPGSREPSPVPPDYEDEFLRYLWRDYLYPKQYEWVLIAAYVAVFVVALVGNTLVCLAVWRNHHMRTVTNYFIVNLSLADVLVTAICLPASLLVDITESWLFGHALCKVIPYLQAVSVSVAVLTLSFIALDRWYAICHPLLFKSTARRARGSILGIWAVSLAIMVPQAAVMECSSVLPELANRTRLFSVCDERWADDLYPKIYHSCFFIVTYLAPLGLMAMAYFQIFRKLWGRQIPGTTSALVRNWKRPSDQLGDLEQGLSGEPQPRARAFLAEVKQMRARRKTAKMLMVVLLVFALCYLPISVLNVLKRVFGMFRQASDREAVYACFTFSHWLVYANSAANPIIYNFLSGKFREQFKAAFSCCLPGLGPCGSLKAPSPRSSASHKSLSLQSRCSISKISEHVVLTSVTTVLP
TAAR1 ag: agonists of human TAAR1 | Q96RJ0 | CHO RD-HGA16 TAAR1, Fluo-8 calcium fluorescence; vehicle wells 0%, saturating PEA agonist 100% | activation, % at 3 µM | 0.99% of 360,000 active | AID 624467;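 active = activation above the mean activation of all test compounds in the run plus 3 SD, cut at about 38% in these data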
Target sequence (Q96RJ0 whole entry, looked up): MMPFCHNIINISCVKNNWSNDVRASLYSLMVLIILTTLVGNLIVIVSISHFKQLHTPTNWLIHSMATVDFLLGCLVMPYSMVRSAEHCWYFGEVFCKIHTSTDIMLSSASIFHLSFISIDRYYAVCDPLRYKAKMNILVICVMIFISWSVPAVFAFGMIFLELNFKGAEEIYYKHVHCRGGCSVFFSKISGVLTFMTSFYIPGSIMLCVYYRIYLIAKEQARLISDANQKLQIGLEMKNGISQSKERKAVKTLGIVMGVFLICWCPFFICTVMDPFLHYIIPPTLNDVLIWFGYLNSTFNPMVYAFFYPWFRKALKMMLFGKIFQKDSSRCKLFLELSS
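Repeats: no replicates (n 1) | Material: CHO-derived RD-HGA16 cells with stable Gα16 and human TAAR1 | Technique: Kinetic Fluo-8 calcium fluorescence | Schedule: 17-24 h seeding, 75 min 37 °C dye, 30 min RT | Evaluation: % activation from peak over basal fluorescence ratio, DMSO-to-PEA scaled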
CHO parental Ca: counter-screen: ATP calcium response change in parental CHO cells; AID 463079; parental CHO-K1, ATP-induced calcium, Fluo-8 fluorescence; inhibition, % at 5.6 µM; 0.63% of 330,000 active;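 active = inhibition above that plate's mean sample inhibition plus 3 SD, cut at about 26% in these data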;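 note: 0% = ATP-challenged DMSO wells and 100% = DMSO wells without ATP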
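Test system: parental CHO cells; detection: calcium-sensitive Fluo-8 fluorescence; evaluation: percent inhibition of calcium signal; also added: ATP as calcium-mobilizing challenge; repeats: one well per compound; control set: ATP-challenged DMSO wells low, unchallenged DMSO wells high; compound: single nominal dose of 5.6 µM per compound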
TAAR1 antag: antagonists of human TAAR1 | inhibition, % at 3 µM | Q96RJ0 | 1.5% of 360,000 active | CHO RD-HGA16 TAAR1, Fluo-8 calcium fluorescence, antagonist;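 active = inhibition above a per-plate cutoff, the mean inhibition of test compounds on that plate plus 3 SD, cut at about 49% in these data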;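 note: 0% = DMSO plus EC80 beta-PEA response and 100% = DMSO alone without agonist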
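Test system – hTAAR1-expressing CHO RD-HGA16 cells, Gα16-coupled · Also added – β-PEA at EC80 concentration, post-compound challenge · Compound – 3 µM, single point · Incubation – dye loading 75 min at 37 °C, then 30 min room temperature · Measured by – Fluo-8 intracellular calcium dye fluorescence, real-time kinetic reads · Benchmarks – vehicle and agonist controls · Replicates – singlicate, one well per test compound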
OX1R antag-2: blocks the human orexin 1 receptor; O43613; CHO/OX1R cells, Fluo-8 calcium fluorescence, orexin A; inhibition, % at 5 µM; 0.43% of 330,000 active; AID 434989;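 active = inhibition above its plate's threshold, mean inhibition of all tested compounds on the plate plus 3 SD, cut at about 37% in these data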;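 note: 0% = orexin A challenge wells and 100% = SB-334867-A antagonist wells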
OX1R HTRF confirm: OX1R (human) antagonism, HTRF confirmed; 49% of 1,800 active; inhibition, % at 6.6 µM; shares compounds with OX1R antag-1; OX1R-expressing cells, HTRF antagonist assay; AID 492964; in the data active = inhibition above about 55%;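 note: CHO cells expressing OX1R stimulated with orexin A at about EC80; 0% = agonist challenge alone and 100% = reference antagonist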
CHO-K1 HTRF: counter-screen: parental CHO-K1 HTRF response. shares compounds with OX1R antag-1. parental CHO-K1 cells, HTRF counterscreen. inhibition, % at 6.6 µM. 48% of 1,800 active. AID 493232; in the data active = inhibition above about 17%;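 note: 0% = agonist challenge with vehicle and 100% = vehicle alone without agonist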
TAAR1 nonsel count: counter-screen for TAAR1 antagonists: nonselective antagonists; shares compounds with TAAR1 antag; inhibition, % at 3 µM; counterscreen cell line, calcium fluorescence, antagonist mode; 77% of 2,400 active; AID 651780; in the data active = inhibition above about 22%;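 note: CHO-Ga16 host cells stimulated with ATP at an EC80 level; 0% = agonist EC80 plus vehicle and 100% = vehicle without agonist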
TAAR1 ant conf: human TAAR1 antagonism, confirmed | 40% of 2,400 active | shares compounds with TAAR1 antag | TAAR1-expressing cells, fluorescence antagonist read-out | inhibition, % at 3 µM; in the data active = inhibition above about 49%;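 note: CHO-Ga16 host cells challenged with agonist PEA near its EC80; 0% = agonist at EC80 plus vehicle and 100% = vehicle with no agonist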
Ga16 nonsel ag: nonselective Ga16 agonism, counter-screen; shares compounds with TAAR1 antag; Ga16-expressing cells, calcium fluorescence, agonist counterscreen; activation, % at 3 µM; 18% of 2,400 active; in the data active = activation above about 12%;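 note: 0% = vehicle wells and 100% = saturating stimulus response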
TAAR1 ag count: counter-screen for human TAAR1 antagonists: TAAR1 agonists; shares compounds with TAAR1 antag; hTAAR1 cell line, fluorescence activation, agonist mode; activation, % at 3 µM; AID 651955; 2% of 2,400 active; in the data active = activation above about 37%;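 note: CHO cells stably expressing TAAR1 with calcium dye readout; 0% = DMSO vehicle and 100% = full agonist response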
Starred values were filed as active, the others as inactive; . = no result shown. In the library only some 3.9% were active in any assay of this set; here they are far more common.

SMILES | OX1R antag-1 | TAAR1 ag | CHO parental Ca | TAAR1 antag | OX1R antag-2 | OX1R HTRF confirm | CHO-K1 HTRF | others
Cc1c(C(=O)N2CCN(Cc3ccc4c(c3)OCO4)CC2)sc2ncnc(N3CCN(c4ccccc4F)CC3)c12 | 8 | 4 | -12 | 77* | -13 | . | . | TAAR1 nonsel count=34*;TAAR1 ant conf=50*;Ga16 nonsel ag=8;TAAR1 ag count=5
CCC(=O)N(C1=C(NC)C(=O)c2ccccc2C1=O)C(C)C | 80* | 2 | -11 | 4 | -22 | 66* | 64*
CCOC(=O)c1ccc(S(=O)(=O)N2CCN(C(=O)c3nn(C)c(=O)c4ccccc34)CC2)cc1 | 16 | 4 | -20 | 21 | -26 | . | .
COC(=O)c1cc2c(c3c4cc(C)ccc4n(S(=O)(=O)c4cccc(C)c4)c13)C(=O)N(Cc1ccc(N(C)C)cc1)C2 | . | -2 | . | -13 | . | . | .
CCOC(=O)C1CCCN(C2=C(NS(=O)(=O)c3ccc(Br)cc3)C(=O)c3ccccc3C2=O)C1 (stereo unspecified) | 89* | 21 | -20 | 62* | -12 | 73* | 77* | TAAR1 nonsel count=26*;TAAR1 ant conf=38;Ga16 nonsel ag=0;TAAR1 ag count=12
COc1ccccc1OCCCOc1ccc(/C=C2\SC(=O)NC2=O)cc1OC | 78* | 11 | -11 | 82* | -17 | 70* | 13 | TAAR1 nonsel count=34*;TAAR1 ant conf=53*;Ga16 nonsel ag=9;TAAR1 ag count=5
CC1CCCN(C(=O)COC(=O)c2cc([N+](=O)[O-])ccc2N2CCOCC2)C1 (stereo unspecified) | 24 | 3 | -19 | -12 | -28 | . | .
O=C(O)C1C2CCC1C(O)C2 (stereo unspecified) | . | 3 | . | -2 | . | . | .
Cn1c(N2CCCCC2)nc2c1c(=O)[nH]c(=O)n2C | 3 | 4 | 1 | 1 | -2 | . | .
CCCCNC(=O)C(NC(=O)c1cccnc1)C(=O)c1ccccc1 (stereo unspecified) | . | 2 | . | 0 | . | . | .
CC(C)CC1NC(=O)N(CC(=O)Nc2cc(S(=O)(=O)N3CCOCC3)ccc2Cl)C1=O (stereo unspecified) | 2 | 9 | -2 | -12 | -15 | . | .
O=[N+]([O-])c1ccc(-[n+]2nc(-c3ccccc3)nn2-c2ccccc2)cc1 | 81* | 3 | -3 | -4 | -2 | 53 | 79*
O=C(Nc1ccc2c(c1)OCO2)c1cc2n(n1)C(C(F)(F)F)CC(c1ccccc1)N2 (stereo unspecified) | 12 | 32 | 20 | 36 | -7 | . | .
Cc1ccc2nc(C(F)OC(F)(F)F)[nH]c2c1 (stereo unspecified) | 17 | 10 | -9 | -2 | 0 | . | .
NC(c1csc(Nc2ncccn2)n1)c1ccccc1Cl (stereo unspecified) | . | 2 | . | 0 | . | . | .
CCN(C)C1CN(Cc2cn(Cc3cc(C)cc(C)c3)nn2)S(=O)(=O)C1 (stereo unspecified) | . | 3 | . | -4 | . | . | .
Cn1nc(C(=O)NCc2ccc(F)cc2)c2c1-c1ccccc1S(=O)(=O)C2 | 15 | 2 | 22 | 13 | -10 | . | .
COc1ccc(C(=O)NCCN2C(=O)S/C(=C\c3cccnc3)C2=O)c(OC)c1OC | 82* | 4 | -20 | 14 | -14 | 58* | 24*
CC(OC(=O)CNS(=O)(=O)c1ccc2ccccc2c1)C(=O)N(C)c1ccccc1 (stereo unspecified) | 49 | 0 | -1 | -18 | -12 | . | .
C=CCN(CC=C)C[C@@H]1CSCCS(=O)(=O)N1 | . | 2 | . | 4 | . | . | .
CCN(Cc1ccccc1)C(=O)COC(=O)c1cc(S(=O)(=O)Nc2c(C)n(C)n(-c3ccccc3)c2=O)ccc1C | 81* | -1 | -27 | -5 | 20 | 74* | -5
CC(=O)Nc1ccc(NC(=O)C2CCCN2S(=O)(=O)c2cccc3nsnc23)cc1 (stereo unspecified) | 80* | 0 | 5 | 1 | -12 | 62* | 36*
NC(=O)Cc1nc(-c2ccc([N+](=O)[O-])cc2)cs1 | 78* | 3 | -3 | 4 | -15 | 54 | 33*
O=C1C(N2CCOCC2)=C(n2nnc3ccccc32)C(=O)c2ccccc21 | 189* | 5 | -10 | 4 | -22 | 52 | 75*
COc1ccc(Cc2c(C3CCCCC3)nc3c(Cl)cc(C(F)(F)F)cn23)c(C)c1 | . | -1 | . | -14 | . | . | .
SMILES | OX1R antag-1 | TAAR1 ag | CHO parental Ca | TAAR1 antag | OX1R antag-2 | OX1R HTRF confirm | CHO-K1 HTRF | others
O=C(N=Nc1c(O)[nH]c2ccccc12)c1cc(-c2ccc(F)cc2)n[nH]1 | 25 | 4 | -6 | 65* | -1 | . | . | TAAR1 nonsel count=14;TAAR1 ant conf=15;Ga16 nonsel ag=2;TAAR1 ag count=0
O=C(NC1CCCCC1)C1CC(=O)N(c2cccc([N+](=O)[O-])c2)C1 (stereo unspecified) | 88* | 6 | 10 | -5 | 1 | 35 | 7
CCCCNC(=O)C(NC(=O)c1ccc2c(c1)OCO2)C(=O)c1ccccc1 (stereo unspecified) | . | -1 | . | -5 | . | . | .
CCC(=O)Nc1ccc(S(=O)(=O)Nc2cccc(C)c2)cc1OC | 26 | 9 | -6 | 10 | -9 | . | .
O=C(N/N=C/c1ccc([N+](=O)[O-])cc1)c1ccc2nc[nH]c2c1 | 114* | 2 | 0 | 28 | -6 | 37 | 41*
O=C(N/N=C/c1ccccn1)c1cc([N+](=O)[O-])cc([N+](=O)[O-])c1 | 91* | 7 | 13 | -2 | 16 | 59* | 42*
CCn1cc(C(=O)NCC2CCCO2)c(=O)c2cc(S(=O)(=O)N(C)C3CCCCC3)ccc21 (stereo unspecified) | 14 | 10 | -5 | 52* | -16 | . | . | TAAR1 nonsel count=20;TAAR1 ant conf=38;Ga16 nonsel ag=6;TAAR1 ag count=5
O=C(Nc1cc(-c2nc3ncccc3o2)ccc1Cl)c1cccs1 | 67* | 6 | -23 | 60* | -33 | . | . | TAAR1 nonsel count=12;TAAR1 ant conf=26;Ga16 nonsel ag=4;TAAR1 ag count=1
CC(C)(C)[C@H](NC(=O)c1ccc(N)c(Cl)c1)C(=O)N1CCC[C@H]1C(=O)N[C@H](C#N)CC(=O)O | . | 3 | . | -26 | . | . | .
Cc1nc(N2CCN(c3ccccn3)CC2)c2c(C)c(C(=O)Nc3ccccc3F)sc2n1 | 6 | 4 | -15 | -1 | -32 | . | .
COc1cccc(N=Nc2c(=O)[nH]n3c(=O)cc(C)[nH]c23)c1 | 107* | -2 | 4 | -24 | -2 | 41 | 48*
Cc1cccc2c3nc4ccccc4nc3n(C)c12 | 81* | 0 | -12 | -1 | 24 | 92* | 15
Cn1nc(C(=O)NCC(=O)Nc2ccc(F)c(F)c2)ccc1=O | . | 4 | . | -21 | . | . | .
COc1ccccc1N1CCN(Cc2ccco2)CC1 | 12 | 13 | -2 | -7 | -22 | . | .
OC1C2COC(O2)C2OC(c3ccccc3)OC12 (stereo unspecified) | . | 0 | . | -3 | . | . | .
